From ChEMBL document CHEMBL1121659 (J Med Chem, 1981)

Legend:
Mus musculus [1] = assay: Time to first twitch in intravenous pentylenetetrazole test in mice at 200 mg/kg for 96 hr time of test; format: functional
Outline: (§1)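 Carworth Farm No. 1 mice (average 20 g) were dosed ip. At set times afterwards, 0.5% pentylenetetrazol in heparinized saline was infused into the tail vein at 0.34 mL/min. Time to first twitch was recorded in individual mice, with observation to 240 s.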

Mus musculus [2] = assay: Time to first twitch in intravenous pentylenetetrazole test in mice at 500 mg/kg for 24 hr time of test; format: functional
Outline: (§2)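 Carworth Farm no. 1 mice (av wt 20 g) given the compound ip; at the designated time afterwards, 0.5% pentylenetetrazol in heparinized saline was infused into the tail vein at 0.34 mL/min. Time to first twitch (minimal excitation) was recorded for individual mice, observed up to 240 s.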

[3] = Compound was evaluated for the tissue levels after 1 hour of administration of 5 mg/kg through intravenous route, the given data is tissue/plasma ratios heart; format: ADME, organism-based; design: dose 5 mg/kg, route intravenous
Outline: (§3)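 Anesthetized male Wistar rats received [14C] compound 5 mg/kg by slow jugular infusion in propylene glycol–0.1 N NaOH (1:1). Tissues were taken at 1 h, four per group, rinsed, blotted and weighed. Fat, muscle and red cells were combusted directly, other organs after EtOH homogenization. Tissue/plasma 14C ratios were computed.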

Mus musculus [4] = assay: Time to first twitch in intravenous pentylenetetrazole test in mice at 150 mg/kg for 72 h time of test; format: functional; outline: as §1
[5] = Compound was evaluated for the biological half life of elimination in feces; format: ADME, tissue-based; details: faeces
[6] = Compound was evaluated for the cumulative excretion rate in rats at the dose 10 mg/kg, intraperitoneally for 18 days through urine; format: ADME, organism-based; design: dose 10 mg/kg, route intraperitoneal; details: rat, ip, read-out: Excretion
Outline: (§4)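 Four male Wistar rats were dosed with [14C] compound at 10 mg/kg ip in propylene glycol (5 mL/kg). Urine and feces were collected at 3-day intervals for 18 days. Fecal EtOH homogenates were combusted and counted. Daily fecal rate for the 0–3 day interval was corrected for gastrointestinal transit time (about 18 h).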

[7] = Compound at the dose 10 mg/kg administered intraperitoneally was evaluated for the excretion rate in rats in 7 days through urine; format: ADME, organism-based; design: dose 10 mg/kg, route intraperitoneal; details: rat, ip, read-out: Excretion
Outline: (§5)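 Male Wistar rats (150–330 g) in individual metabolic cages received [14C] compound 10 mg/kg ip in propylene glycol (5 mL/kg), n=4. Urine and feces were collected for 7 days. Urine was diluted with EtOH and counted directly. Fecal EtOH homogenates were dried, combusted and counted as trapped 14CO2.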

[8] = Compound was evaluated for the biological half life in rats after a dose of 5 mg/kg given intravenous route; format: ADME, organism-based; design: dose 5 mg/kg, route intravenous; details: rat, in vivo
Outline: (§6)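 Male Wistar rats under pentobarbital (25 mg/kg ip) received [14C] compound 5 mg/kg iv in propylene glycol–0.1 N NaOH (1:1). Dosing was by jugular infusion, or by tail vein for later time points.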

[9] = Compound was evaluated for the tissue levels after 1 hour of administration of 5 mg/kg through intravenous route, the given data is tissue/plasma ratios liver; format: ADME, organism-based; design: dose 5 mg/kg, route intravenous; outline: as §3
Mus musculus [10] = assay: Time to first twitch in intravenous pentylenetetrazole test in mice at 200 mg/kg for 30 h time of test; format: functional; outline: as §1
[11] = Compound was evaluated for the tissue levels after 1 hour of administration of 5 mg/kg through intravenous route, the given data is tissue/plasma ratios brain; format: ADME, organism-based; design: dose 5 mg/kg, route intravenous; outline: as §3
Mus musculus [12] = assay: Time to first twitch in intravenous pentylenetetrazole test in mice at 150 mg/kg for 96 hr time of test; format: functional; outline: as §1
Mus musculus [13] = assay: Time to first twitch in intravenous pentylenetetrazole test in mice at 300 mg/kg for 48 hr time of test; format: functional; outline: as §1
[14] = Compound was evaluated for the plasma level at 18 hr in the Swiss webster mouse when administered at the […]; format: ADME; details: read-out: Plasma level
Outline: (§7)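 Swiss Webster mice (20–30 g) received [14C] compound 10 mg/kg ip. Four animals were killed at each of 12, 18, 24, 36, 48 and 72 h. Radioactivity was measured in plasma and brain, and the plasma elimination half-life was derived from these levels.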

[15] = Compound was evaluated for the toxicity in mouse on 7 th day when administered through intraperitoneal route; format: organism-based; details: in vivo, ip
Outline: (§8)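 Male Swiss Webster mice (20–40 g) dosed in propylene glycol (10–20 mL/kg), ip at 10, 20, 50, 100 and 200 mg/kg or po at 100 and 200 mg/kg. Ten mice per dose level, observed for toxicity for 1 week. LD50 taken at 7 days.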

Mus musculus [16] = assay: Time to first twitch in intravenous pentylenetetrazole test in mice at 300 mg/kg for 30 hr time of test; format: functional; outline: as §1
Rattus norvegicus = assay: excretion rate in rats after the dose of 5 mg/kg intravenously, at the dose 4 hour Rate of biliary excretion; 0.06-0.15%/h; format: ADME, organism-based, Bile; design: dose 5 mg/kg, route intravenous; details: in vivo, iv
Mus musculus [17] = assay: Time to first twitch in intravenous pentylenetetrazole test in mice at 200 mg/kg for 48 hr time of test; format: functional; outline: as §1
Mus musculus [18] = assay: Time to first twitch in intravenous pentylenetetrazole test in mice at 300 mg/kg for 72 h time of test; format: functional; outline: as §1
[19] = Compound at the dose 10 mg/kg administered intraperitoneally was evaluated for the excretion rate in rats in 7 days through feces; format: ADME, organism-based; design: dose 10 mg/kg, route intraperitoneal; details: rat, faeces, ip, read-out: Excretion; outline: as §5
[20] = Compound was evaluated for the biological half life in rats after a dose of 5 mg/kg given intraperitoneal route; format: ADME, organism-based; design: dose 5 mg/kg, route intraperitoneal; details: rat, in vivo, ip
Outline: (§9)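 Male Wistar rats were given [14C] compound 5 mg/kg ip in propylene glycol (2 mL/kg). Blood was taken by cardiac puncture under ether at 1, 2, 3, 5 and 7 days, six rats per time point. Plasma 14C was counted to give the β-phase elimination half-life and plasma levels.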

[21] = Compound was evaluated for the plasma biological half life in the Swiss webster mouse when administered at the […]; format: ADME, organism-based; outline: as §7
[22] = Compound was evaluated for the tissue levels after 1 hour of administration of 5 mg/kg through intravenous route, the given data is tissue/plasma ratios gastrointestinal tract; format: ADME, organism-based; design: dose 5 mg/kg, route intravenous; outline: as §3
Mus musculus [23] = assay: Time to first twitch in intravenous pentylenetetrazole test in mice at 100 mg/kg for 72 hr time of test; format: functional; outline: as §1
[24] = Compound was evaluated for the tissue levels after 1 hour of administration of 5 mg/kg through intravenous route, the given data is tissue/plasma ratios Muscle; format: ADME, organism-based; design: dose 5 mg/kg, route intravenous; outline: as §3
Mus musculus [25] = assay: Time to first twitch in intravenous pentylenetetrazole test in mice at 200 mg/kg for 72 hr time of test; format: functional; outline: as §1
[26] = Compound was evaluated for the tissue levels after 1 hour of administration of 5 mg/kg through intravenous route, the given data is tissue/plasma ratios lungs; format: ADME, organism-based; design: dose 5 mg/kg, route intravenous; outline: as §3
Mus musculus [27] = assay: Compound was evaluated for the neurotoxicity after intraperitoneal administration at 24 hours; format: organism-based; details: in vivo, ip
Outline: (§10)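 Rotarod ataxia test in Carworth Farm No. 1 mice, run by the ADD program. Dosed ip in aqueous 30% PEG 400. Neurological deficit scored at 24 and 48 h after doses up to 1000 mg/kg.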

Mus musculus [28] = assay: Time to first twitch in intravenous pentylenetetrazole test in mice at 750 mg/kg for 48 hr time of test; format: functional; outline: as §2
Mus musculus [29] = assay: Time to first twitch in intravenous pentylenetetrazole test in mice at 100 mg/kg for 30 h time of test; format: functional; outline: as §1
Mus musculus [30] = assay: Compound was evaluated for the neurotoxicity after intraperitoneal administration at 48 hours; format: organism-based; details: in vivo, ip; outline: as §10
Mus musculus [31] = assay: Time to first twitch in intravenous pentylenetetrazole test in mice at 100 mg/kg for 48 hr time of test; format: functional; outline: as §1
Mus musculus [32] = assay: Time to first twitch in intravenous pentylenetetrazole test in mice at 150 mg/kg for 30 hr time of test; format: functional; outline: as §1
Mus musculus [33] = assay: Time to first twitch in intravenous pentylenetetrazole test in mice at 100 mg/kg for 96 hr time of test; format: functional; outline: as §1
Mus musculus [34] = assay: Time to first twitch in intravenous pentylenetetrazole test in mice at 750 mg/kg for 24 hr time of test; format: functional; outline: as §2
[35] = Compound was evaluated for the average plasma levels at 24 hours, after administration of intraperitoneal route; format: ADME; details: ip, read-out: Plasma level; outline: as §9
[36] = Compound was evaluated for the average apparent volume of distribution when administered through intravenous route; format: ADME, organism-based; details: in vivo, read-out: Vd app; outline: as §6
[37] = Compound was evaluated for the cumulative excretion rate in rats at the dose 10 mg/kg, intraperitoneally for 18 days through feces; format: ADME, organism-based; design: dose 10 mg/kg, route intraperitoneal; details: rat, faeces, ip, read-out: Excretion; outline: as §4
Mus musculus [38] = assay: Time to first twitch in intravenous pentylenetetrazole test in mice at 500 mg/kg for 48 hr time of test; format: functional; outline: as §2
[39] = Compound was evaluated for the tissue levels after 1 hour of administration of 5 mg/kg through intravenous route, the given data is tissue/plasma ratios kidneys; format: ADME, organism-based, Kidney; design: dose 5 mg/kg, route intravenous; outline: as §3
[40] = Compound was evaluated for the average plasma levels at 24 hours, after administration of intravenous route; format: ADME; details: read-out: Plasma level; outline: as §6
[41] = Compound was evaluated for the tissue levels after 1 hour of administration of 5 mg/kg through intravenous route, the given data is tissue/plasma ratios red cells; format: ADME, organism-based; design: dose 5 mg/kg, route intravenous; outline: as §3
[42] = Compound was evaluated for the in rats after the dose of 5 mg/kg intravenously, at the dose 4 hour biliary excretion; format: ADME, organism-based; design: dose 5 mg/kg, route intravenous; details: rat, bile, iv, read-out: Excretion
Outline: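 Three male rats with jugular cannulae, body temperature held at 37–38 °C, received [14C] compound 5 mg/kg by 3–5 min infusion in propylene glycol–ethanol–0.1 N NaOH (4:1:5, 1 mL/kg). Bile was collected in two 30-min periods, then hourly up to 4 h, and counted. Bile volume was also determined.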

Mus musculus [43] = assay: Time to first twitch in intravenous pentylenetetrazole test in mice at 150 mg/kg for 48 hr time of test; format: functional; outline: as §1
Mus musculus [44] = assay: Time to first twitch in intravenous pentylenetetrazole test in mice at 1000 mg/kg for 24 hr time of test; format: functional; outline: as §1
[45] = Compound was evaluated for the Brain levels at 24 h in the Swiss webster mouse when administered at the […]; format: ADME, organism-based; details: read-out: Plasma level; outline: as §7
[46] = Compound was evaluated for the toxicity in mouse on 7 th day when administered through Oral route; format: organism-based; details: in vivo; outline: as §8

SMILES: O=C1NC(=O)C(c2ccc(C(F)(F)F)cc2)(c2ccc(C(F)(F)F)cc2)N1
- Time (Mus musculus [1]): 34.5 s
- Time (Mus musculus [2]): 27.3 s
- Kp at 1 h [3]: 0.66
- Time (Mus musculus [4]): 24.1 s
- half-life [5]: 93.6 h
- dose excreted at 432 h [6]: 0.25%
- dose excreted at 168 h [7]: 0.3%
- half-life [8]: 66.7 h
- Kp at 1 h [9]: 0.96
- Time (Mus musculus [10]): 29.6 s
- Kp at 1 h [11]: 0.14
- Time (Mus musculus [12]): 23.4 s
- Time (Mus musculus [13]): 32.4 s
- concentration at 18 h [14]: 27000 ng/mL
- LD50 at 7 days [15]: 40 mg/kg
- Time (Mus musculus [16]): 22 s
- Excretion rate (Rattus norvegicus): 0.15
- Time (Mus musculus [17]): 24.5 s
- Time (Mus musculus [18]): 24.9 s
- dose excreted at 168 h [19]: 67%
- half-life [20]: 71.7 h
- half-life [21]: 115 h
- Kp at 1 h [22]: 0.48
- Time (Mus musculus [23]): 27.1 s
- Kp at 1 h [24]: 0.41
- Time (Mus musculus [25]): 23.6 s
- Kp at 1 h [26]: 0.62
- Toxic dose (Mus musculus [27]): 750 mg/kg
- Time (Mus musculus [28]): 71 s
- Time (Mus musculus [29]): 23.1 s
- Toxic dose (Mus musculus [30]): 1000 mg/kg
- Time (Mus musculus [31]): 24.3 s
- Time (Mus musculus [32]): 28.6 s
- Time (Mus musculus [33]): 27.5 s
- Time (Mus musculus [34]): 26.6 s
- concentration at 24 h [35]: 11000 ng/mL
- Vd [36]: 0.42 L/kg
- dose excreted at 432 h [37]: 94%
- Time (Mus musculus [38]): 28.7 s
- Kp at 1 h [39]: 0.61
- concentration at 24 h [40]: 9400 ng/mL
- Kp at 1 h [41]: 0.12
- dose excreted at 4 h [42]: 0.5%
- Time (Mus musculus [43]): 26.7 s
- Time (Mus musculus [44]): 25.5 s
- concentration at 24 h [45]: 3500 ng/mL
- LD50 at 7 days [46]: 100 mg/kg
